Key:
[1] = biological target: T1, Sodium- and chloride-dependent GABA transporter 1 (Mus musculus, UniProt P31648); experiment: Inhibition of mouse GAT1 expressed in HEK293 cells assessed as reduction in [3H]GABA uptake preincubated for 25 mins followed by [3H]GABA addition measured after 4 mins by liquid scintillation counting analysis; assay type: cell-based
Summary of the method: (§1)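 HEK293 cells stably expressing the mouse GAT subtype (about 200000 cells) preincubated with compound for 25 min at 25 °C in the dark with shaking. Then 8 nM [3H]GABA plus 32 nM unlabeled GABA (final) added for 4 min. Stopped by filtration; filter radioactivity by scintillation counting. Photoisomerized 10 mM DMSO-d6 stocks (photostationary state, Z/E ratio by 1H NMR) diluted protected from light; non-irradiated stock tested in parallel.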

[2] = Half life of thermal relaxation of compound in pH 7.4 DMSO-d6/phosphate-buffer using photoirradiated compound at 25 uM incubated in dark by UV/vis-spectroscopy; assay type: physicochemical; settings: pH 7.4, 25 µM
[3] = biological target: T1, Sodium- and chloride-dependent GABA transporter 1; experiment: Inhibition of mouse GAT1 expressed in HEK293 cells assessed as reduction in [3H]GABA uptake preincubated cells with photoirradiated compound for 25 mins followed by [3H]GABA addition measured after 4 mins by liquid scintillation counting method; assay type: cell-based; summary of the method: as §1
GABA transporter 4 = biological target: T2, GABA transporter 4 (Mus musculus, UniProt P31650); experiment: Inhibition of mouse GAT4 expressed in HEK293 cells assessed as reduction in [3H]GABA uptake preincubated for 25 mins followed by [3H]GABA addition measured after 4 mins by liquid scintillation counting analysis; assay type: cell-based; summary of the method: as §1
T2 sequence (P31650 whole entry): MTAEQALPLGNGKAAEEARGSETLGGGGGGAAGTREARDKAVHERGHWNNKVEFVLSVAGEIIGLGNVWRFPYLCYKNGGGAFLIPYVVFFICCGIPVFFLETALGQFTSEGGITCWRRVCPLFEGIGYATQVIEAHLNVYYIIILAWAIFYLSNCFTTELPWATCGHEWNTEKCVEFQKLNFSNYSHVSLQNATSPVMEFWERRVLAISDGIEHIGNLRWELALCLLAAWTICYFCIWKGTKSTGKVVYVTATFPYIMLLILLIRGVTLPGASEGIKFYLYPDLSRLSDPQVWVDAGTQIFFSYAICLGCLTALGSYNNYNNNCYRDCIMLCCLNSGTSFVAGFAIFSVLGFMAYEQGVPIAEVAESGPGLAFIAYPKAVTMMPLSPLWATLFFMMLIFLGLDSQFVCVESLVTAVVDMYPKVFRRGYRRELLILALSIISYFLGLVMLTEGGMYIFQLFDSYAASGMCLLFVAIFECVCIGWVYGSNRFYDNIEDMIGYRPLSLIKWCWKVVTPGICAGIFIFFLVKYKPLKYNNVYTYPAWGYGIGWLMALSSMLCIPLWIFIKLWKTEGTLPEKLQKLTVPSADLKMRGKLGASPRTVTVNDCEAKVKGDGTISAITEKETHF

[4] = biological target: Sodium- and chloride-dependent GABA transporter 1 (Mus musculus) (UniProt P31648); experiment: Inhibition of GAT1 in C57BL/6N mouse dentate gyrus granule cells assessed as induction of tonic GABAA receptor-mediated current response by measuring shift in holding current amplitude at 10 uM by Whole cell voltage-clamp method
Summary of the method: (§2)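 Acute 350 μm coronal dorsal hippocampal slices from mice, recovered 30 min at 34 °C then ≥30 min at room temperature in carbogenated saline (pH 7.4). Superfused at room temperature with NBQX 5 μM, APV 50 μM, CGP 55845 5 μM. Granule cell whole-cell voltage clamp at −70 mV. Compound bath-applied; activated form made by 340 nm UV for 10 min on 10 mM stock just before addition; bicuculline methiodide 20 μM.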

[5] = biological target: T1, Sodium- and chloride-dependent GABA transporter 1; experiment: Inhibition of mouse GAT1 expressed in HEK293 cells assessed as reduction in [3H]GABA uptake; assay type: cell-based
[6] = Half life of thermal relaxation of compound in pH 7.4 DMSO-d6/phosphate-buffer using photoirradiated compound at 20 uM incubated in dark by UV/vis-spectroscopy; assay type: physicochemical; settings: pH 7.4, 20 µM
[7] = Half life of thermal relaxation of compound in pH 7.4 DMSO-d6/phosphate-buffer using photoirradiated compound at 50 uM incubated in dark by UV/vis-spectroscopy; assay type: physicochemical; settings: pH 7.4, 50 µM
[8] = Half life of thermal relaxation of compound in pH 7.4 DMSO-d6/phosphate-buffer using photoirradiated compound at 10 uM incubated in dark by UV/vis-spectroscopy; assay type: physicochemical; settings: pH 7.4, 10 µM
[9] = biological target: T3, GABA transporter 4 (Mus musculus) (UniProt P31650); experiment: Inhibition of mouse GAT4 expressed in HEK293 cells assessed as reduction in [3H]GABA uptake by measuring remaining [3H]GABA uptake levels preincubated cells with photoirradiated compound at 100 uM for 25 mins followed by [3H]GABA addition measured after 4 mins by liquid scintillation counting method relative to control; assay type: cell-based
T3 sequence (whole entry): T2 sequence (P31650 whole entry)

[10] = biological target: Sodium- and chloride-dependent GABA transporter 1 (Mus musculus) (UniProt P31648); experiment: Inhibition of GAT1 in C57BL/6N mouse dentate gyrus granule cells assessed as induction of tonic GABAA receptor-mediated current response by measuring shift in holding current amplitude using UV-activated compound at 10 uM by Whole cell voltage-clamp method; summary of the method: as §2
[11] = system: GABA transporter 2, Slc6a13 (Mus musculus); experiment: Inhibition of mouse GAT3 expressed in HEK293 cells assessed as reduction in [3H]GABA uptake by measuring remaining [3H]GABA uptake levels preincubated cells with photoirradiated compound at 100 uM for 25 mins followed by [3H]GABA addition measured after 4 mins by liquid scintillation counting …
[12] = biological target: Sodium- and chloride-dependent GABA transporter 1 (Mus musculus) (UniProt P31648); experiment: Inhibition of GAT1 in C57BL/6N mouse dentate gyrus granule cells assessed as induction of tonic GABAA receptor-mediated current response by measuring shift in holding current amplitude using UV-activated compound at 10 uM in presence of GABAA receptor blocker bicuculline methiodide by Whole cell voltage-clamp method; summary of the method: as §2
[13] = system: betaine/GABA transporter BGT1, Slc6a12 (Mus musculus); experiment: Inhibition of mouse GAT2 expressed in HEK293 cells assessed as reduction in [3H]GABA uptake by measuring remaining [3H]GABA uptake levels preincubated cells with photoirradiated compound at 100 uM for 25 mins followed by [3H]GABA addition measured after 4 mins by liquid scintillation counting …

SMILES | IC50 [1] | IC50 [3] | further results
O=C(O)C1CCCN(CCCC#Cc2ccc(/N=N/c3cccc4ccccc34)cc2)C1 (stereo unspecified) | 3.02 µM | – | –
O=C(O)C1CCCN(CCCC#Cc2ccc(/N=N/c3ccccc3)cc2)C1 (stereo unspecified) | 7.59 µM | – | –
O=C(O)C1CCCN(CCC/C=C/c2ccc(/N=N/c3ccccc3)cc2)C1 (stereo unspecified) | 5.75 µM | – | –
O=C(O)C1CCCN(CCC#Cc2ccc(N=Nc3ccccc3)cc2)C1 (mixture of isomers) | – | 2.57 µM | t1/2 [2]: 115 h
O=C(O)C1CCCN(CCC#Cc2cccc(/N=N/c3cccc4ccccc34)c2)C1 (stereo unspecified) | 6.46 µM | – | –
O=C(O)[C@@H]1CCCN(CCC#Cc2cccc(/N=N/c3ccccc3)c2)C1 | 22.4 µM | – | IC50 (GABA transporter 4): 10 to 100 µM; Activity [4]: -0.22 pA
O=C(O)C1CCCN(CCC#Cc2cccc(/N=N/c3ccccc3)c2)C1 (stereo unspecified) | 32.4 µM | – | –
O=C(O)C1CCCN(CCCC#Cc2cccc(/N=N/c3cccc4ccccc34)c2)C1 (stereo unspecified) | 12.3 µM | – | –
O=C(O)C1CCCN(CCCC#Cc2cccc(/N=N/c3ccccc3)c2)C1 (stereo unspecified) | 14.5 µM | – | –
O=C(O)[C@@H]1CCCN(CCC#Cc2ccc(N=Nc3ccccc3)cc2)C1 (mixture of isomers) | – | 1.45 µM | –
O=C(O)C1CCCN(CC/C=C/c2cccc(/N=N/c3ccccc3)c2)C1 (stereo unspecified) | 38 µM | – | –
O=C(O)C1CCCN(CCC#Cc2ccccc2-c2ccccc2)C1 (stereo unspecified) | – | – | IC50 [5]: 0.1 µM
O=C(O)C1CCCN(CCC=Cc2cccc(N=Nc3ccccc3)c2)C1 (mixture of isomers) | – | 4.79 µM | t1/2 [2]: 312 h
O=C(O)C1CCCN(CCCC=Cc2cccc(N=Nc3cccc4ccccc34)c2)C1 (mixture of isomers) | – | 10 µM | t1/2 [6]: 11 h
O=C(O)C1CCCN(CCCC=Cc2ccc(N=Nc3ccccc3)cc2)C1 (mixture of isomers) | – | 23.4 µM | t1/2 [7]: 45.6 h
O=C(O)C1CCCN(CCC/C=C/c2ccc(/N=N/c3cccc4ccccc34)cc2)C1 (stereo unspecified) | 6.46 µM | – | –
O=C(O)C1CCCN(CCC=Cc2ccc(N=Nc3cccc4ccccc34)cc2)C1 (mixture of isomers) | – | 7.41 µM | t1/2 [8]: 1.2 h
O=C(O)C1CCCN(CC/C=C/c2ccc(/N=N/c3ccccc3)cc2)C1 (stereo unspecified) | 10 µM | – | –
O=C(O)[C@@H]1CCCN(CCC#Cc2ccc(/N=N/c3ccccc3)cc2)C1 | 0.417 µM | – | IC50 (GABA transporter 4): 10 to 100 µM
O=C(O)C1CCCN(CCC#Cc2cccc(N=Nc3cccc4ccccc34)c2)C1 (mixture of isomers) | – | 1.95 µM | t1/2 [6]: 18 h
O=C(O)C1CCCN(CC/C=C/c2ccccc2-c2ccccc2)C1 (stereo unspecified) | – | – | IC50 [5]: 0.162 µM

SMILES | IC50 [1] | IC50 [3] | further results
O=C(O)[C@@H]1CCCN(CCC#Cc2cccc(N=Nc3cccc4ccccc34)c2)C1 (mixture of isomers) | – | 1 µM | –
O=C(O)C1CCCN(CCCC=Cc2ccc(N=Nc3cccc4ccccc34)cc2)C1 (mixture of isomers) | – | 6.17 µM | t1/2 [8]: 1.5 h
O=C(O)[C@@H]1CCCN(CCC#Cc2ccc(N=Nc3cccc4ccccc34)cc2)C1 (mixture of isomers) | – | 0.182 µM | –
O=C(O)C1CCCN(CC/C=C/c2ccc(/N=N/c3cccc4ccccc34)cc2)C1 (stereo unspecified) | 8.71 µM | – | –
O=C(O)[C@@H]1CCCN(CCC#Cc2cccc(/N=N/c3cccc4ccccc34)c2)C1 | 4.27 µM | – | IC50 (GABA transporter 4): 10 to 100 µM
O=C(O)C1CCCN(CCCC#Cc2ccc(N=Nc3cccc4ccccc34)cc2)C1 (mixture of isomers) | – | 4.9 µM | t1/2 [8]: 4.3 h
O=C(O)C1CCCN(CCCC#Cc2ccc(N=Nc3ccccc3)cc2)C1 (mixture of isomers) | – | 25.7 µM | t1/2 [2]: 163 h
O=C(O)C1CCCN(CCC/C=C/c2cccc(/N=N/c3ccccc3)c2)C1 (stereo unspecified) | 38 µM | – | –
O=C(O)C1CCCN(CCC=Cc2ccc(N=Nc3ccccc3)cc2)C1 (mixture of isomers) | – | 37.2 µM | t1/2 [7]: 26.4 h
O=C(O)C1CCCN(CCCC=Cc2cccc(N=Nc3ccccc3)c2)C1 (mixture of isomers) | – | 25.1 µM | t1/2 [6]: 288 h
O=C(O)C1CCCN(CCCC#Cc2cccc(N=Nc3ccccc3)c2)C1 (mixture of isomers) | – | 4.07 µM | t1/2 [6]: 360 h
O=C(O)C1CCCN(CCCC#Cc2cccc(N=Nc3cccc4ccccc34)c2)C1 (mixture of isomers) | – | 13.8 µM | t1/2 [6]: 43.2 h
O=C(O)[C@@H]1CCCN(CCC#Cc2ccc(/N=N/c3cccc4ccccc34)cc2)C1 | 0.0977 µM | – | IC50 (GABA transporter 4): 10 to 100 µM
O=C(O)[C@@H]1CCCN(CCC#Cc2cccc(N=Nc3ccccc3)c2)C1 (mixture of isomers) | – | 0.417 µM | Activity [9]: 57%; Activity [10]: -25.3 pA; Activity [11]: 60%; Activity [12]: -1.84 pA; Activity [13]: 76%
O=C(O)C1CCCN(CCC=Cc2cccc(N=Nc3cccc4ccccc34)c2)C1 (mixture of isomers) | – | 5.89 µM | t1/2 [6]: 22 h
O=C(O)C1CCCN(CCC/C=C/c2cccc(/N=N/c3cccc4ccccc34)c2)C1 (stereo unspecified) | 19.5 µM | – | –
O=C(O)C1CCCN(CC/C=C/c2cccc(/N=N/c3cccc4ccccc34)c2)C1 (stereo unspecified) | 12.3 µM | – | –
O=C(O)C1CCCN(CCC#Cc2ccc(N=Nc3cccc4ccccc34)cc2)C1 (mixture of isomers) | – | 0.229 µM | t1/2 [8]: 3.4 h
O=C(O)C1CCCN(CCC#Cc2ccc(/N=N/c3ccccc3)cc2)C1 (stereo unspecified) | 0.646 µM | – | –
O=C(O)C1CCCN(CCC#Cc2ccc(/N=N/c3cccc4ccccc34)cc2)C1 (stereo unspecified) | 0.126 µM | – | –

Reference: ChEMBL document CHEMBL4130630 (J Med Chem, 2018)
